Source: ChEMBL document CHEMBL4689842, “EUbOPEN Chemogenomics Library wave 1” (2021)

Test system: U2OS
Assay: Multiplex assay against U2OS
Format: toxicity, cell-based
Settings: human
Summary of the method: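 Hoechst33342, BioTracker Green Microtubule Cytoskeleton Dye, MitoTracker Red and Annexin V Alexa Fluor 680 were added to live cells at seeding, and imaging on a CQ1 microscope at 37°C and 5% CO2 followed compound addition. Gating by CellPathfinder machine learning separated cells into Hoechst high-intensity objects or normal cells, then normal cells into healthy, pyknosed or fragmented nuclei, then pyknosed cells into mitotic or apoptotic. Per cents of healthy-nucleus cells are reported for the tubulin, mitochondrial-mass and membrane-permeability phenotypes.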

[1] = 12 h, 1 µM, compound concentration 1 uM, replicate 1
[2] = 12 h, 1 µM, compound concentration 1 uM, replicate 2
[3] = 12 h, 10 µM, compound concentration 10 uM, replicate 1
[4] = 12 h, 10 µM, compound concentration 10 uM, replicate 2
[5] = 24 h, 1 µM, compound concentration 1 uM, replicate 1
[6] = 24 h, 1 µM, compound concentration 1 uM, replicate 2
[7] = 24 h, 10 µM, compound concentration 10 uM, replicate 1
[8] = 24 h, 10 µM, compound concentration 10 uM, replicate 2
[9] = 48 h, 1 µM, compound concentration 1 uM, replicate 1
[10] = 48 h, 1 µM, compound concentration 1 uM, replicate 2
[11] = 48 h, 10 µM, compound concentration 10 uM, replicate 1
[12] = 48 h, 10 µM, compound concentration 10 uM, replicate 2

CNC(=O)Nc1ccc(-c2nc(N3CC4CCC(C3)O4)c3cnn(C4CCC5(CC4)OCCO5)c3n2)cc1
Population Apoptotic (%) [1]: 22%
Population Fragmented Nuclei (%) [1]: 24%
Population Healthy Nuclei (%) [1]: 59%
Population Hoechst High Intensity Objects (%) [1]: 13%
Population Membrane Permeable-Phenotype (%) [1]: 5%
Population Mitochondria Different-Phenotype (%) [1]: 11%
Population Mitotic Cells (%) [1]: 77%
Population Normal (%) [1]: 86%
Population Pyknosed Nuclei (%) [1]: 15%
Population Tubulin-Different-Phenotype (%) [1]: 26%
Total Cell Count [1]: 90
Population Apoptotic (%) [2]: 0%
Population Fragmented Nuclei (%) [2]: 28%
Population Healthy Nuclei (%) [2]: 55%
Population Hoechst High Intensity Objects (%) [2]: 10%
Population Mitochondria Different-Phenotype (%) [2]: 13%
Population Mitotic Cells (%) [2]: 100%
Population Normal (%) [2]: 89%
Population Pyknosed Nuclei (%) [2]: 16%
Population Tubulin-Different-Phenotype (%) [2]: 18%
Total Cell Count [2]: 54
Population Apoptotic (%) [3]: 40%
Population Fragmented Nuclei (%) [3]: 26%
Population Healthy Nuclei (%) [3]: 31%
Population Hoechst High Intensity Objects (%) [3]: 13%
Population Membrane Permeable-Phenotype (%) [3]: 11%
Population Mitochondria Different-Phenotype (%) [3]: 88%
Population Mitotic Cells (%) [3]: 59%
Population Normal (%) [3]: 87%
Population Pyknosed Nuclei (%) [3]: 42%
Population Tubulin-Different-Phenotype (%) [3]: 96%
Total Cell Count [3]: 66
Population Apoptotic (%) [4]: 25%
Population Fragmented Nuclei (%) [4]: 13%
Population Healthy Nuclei (%) [4]: 54%
Population Hoechst High Intensity Objects (%) [4]: 6%
Population Membrane Permeable-Phenotype (%) [4]: 36%
Population Mitochondria Different-Phenotype (%) [4]: 75%
Population Mitotic Cells (%) [4]: 75%
Population Normal (%) [4]: 93%
Population Pyknosed Nuclei (%) [4]: 32%
Total Cell Count [4]: 107
Population Apoptotic (%) [5]: 30%
Population Fragmented Nuclei (%) [5]: 28%
Population Healthy Nuclei (%) [5]: 52%
Population Hoechst High Intensity Objects (%) [5]: 19%
Population Membrane Permeable-Phenotype (%) [5]: 0%
Population Mitochondria Different-Phenotype (%) [5]: 14%
Population Mitotic Cells (%) [5]: 70%
Population Normal (%) [5]: 80%
Population Pyknosed Nuclei (%) [5]: 18%
Population Tubulin-Different-Phenotype (%) [5]: 14%
Total Cell Count [5]: 98
Population Apoptotic (%) [6]: 25%
Population Fragmented Nuclei (%) [6]: 19%
Population Healthy Nuclei (%) [6]: 64%
Population Hoechst High Intensity Objects (%) [6]: 18%
Population Membrane Permeable-Phenotype (%) [6]: 8%
Population Mitochondria Different-Phenotype (%) [6]: 6%
Population Mitotic Cells (%) [6]: 75%
Population Normal (%) [6]: 81%
Population Pyknosed Nuclei (%) [6]: 16%
Population Tubulin-Different-Phenotype (%) [6]: 23%
Total Cell Count [6]: 55
Population Apoptotic (%) [7]: 51%
Population Fragmented Nuclei (%) [7]: 25%
Population Healthy Nuclei (%) [7]: 35%
Population Hoechst High Intensity Objects (%) [7]: 10%
Population Membrane Permeable-Phenotype (%) [7]: 10%
Population Mitochondria Different-Phenotype (%) [7]: 89%
Population Mitotic Cells (%) [7]: 48%
Population Normal (%) [7]: 90%
Population Pyknosed Nuclei (%) [7]: 38%
Population Tubulin-Different-Phenotype (%) [7]: 93%
Total Cell Count [7]: 66
Population Apoptotic (%) [8]: 41%
Population Fragmented Nuclei (%) [8]: 8%
Population Healthy Nuclei (%) [8]: 42%
Population Hoechst High Intensity Objects (%) [8]: 6%
Population Membrane Permeable-Phenotype (%) [8]: 44%
Population Mitochondria Different-Phenotype (%) [8]: 84%
Population Mitotic Cells (%) [8]: 58%
Population Normal (%) [8]: 93%
Population Pyknosed Nuclei (%) [8]: 49%
Population Tubulin-Different-Phenotype (%) [8]: 96%
Total Cell Count [8]: 90
Population Apoptotic (%) [9]: 50%
Population Fragmented Nuclei (%) [9]: 39%
Population Healthy Nuclei (%) [9]: 49%
Population Hoechst High Intensity Objects (%) [9]: 18%
Population Membrane Permeable-Phenotype (%) [9]: 3%
Population Mitochondria Different-Phenotype (%) [9]: 7%
Population Mitotic Cells (%) [9]: 50%
Population Normal (%) [9]: 81%
Population Pyknosed Nuclei (%) [9]: 11%
Population Tubulin-Different-Phenotype (%) [9]: 19%
Total Cell Count [9]: 93
Population Apoptotic (%) [10]: 36%
Population Fragmented Nuclei (%) [10]: 14%
Population Healthy Nuclei (%) [10]: 55%
Population Hoechst High Intensity Objects (%) [10]: 14%
Population Membrane Permeable-Phenotype (%) [10]: 5%
Population Mitochondria Different-Phenotype (%) [10]: 14%
Population Mitotic Cells (%) [10]: 63%
Population Normal (%) [10]: 85%
Population Pyknosed Nuclei (%) [10]: 30%
Population Tubulin-Different-Phenotype (%) [10]: 37%
Total Cell Count [10]: 56
Population Apoptotic (%) [11]: 64%
Population Fragmented Nuclei (%) [11]: 29%
Population Healthy Nuclei (%) [11]: 23%
Population Hoechst High Intensity Objects (%) [11]: 12%
Population Membrane Permeable-Phenotype (%) [11]: 26%
Population Mitochondria Different-Phenotype (%) [11]: 94%
Population Mitotic Cells (%) [11]: 35%
Population Normal (%) [11]: 87%
Population Pyknosed Nuclei (%) [11]: 47%
Population Tubulin-Different-Phenotype (%) [11]: 94%
Total Cell Count [11]: 65
Population Apoptotic (%) [12]: 43%
Population Fragmented Nuclei (%) [12]: 11%
Population Healthy Nuclei (%) [12]: 29%
Population Hoechst High Intensity Objects (%) [12]: 16%
Population Membrane Permeable-Phenotype (%) [12]: 40%
Population Mitochondria Different-Phenotype (%) [12]: 80%
Population Mitotic Cells (%) [12]: 56%
Population Normal (%) [12]: 83%
Population Pyknosed Nuclei (%) [12]: 58%
Population Tubulin-Different-Phenotype (%) [12]: 93%
Total Cell Count [12]: 74
